Measurements reported in ChEMBL document CHEMBL4270646, “Novel antimalarial chloroquine- and primaquine-quinoxaline 1,4-di-N-oxide hybrids: Design, synthesis, Plasmodium life cycle stage profile, and preliminary toxicity studies” (Eur J Med Chem, 2018).

Tests used:
[1] = Cytotoxicity against human HepG2 cells assessed as reduction in cell viability after 48 hrs by MTT assay; assay type: cell-based
Summary of the method: (§1)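 Cells seeded at 2 × 10^5 per well and allowed 24 h at 37°C, 5% CO2 to form a monolayer. Dilutions added in triplicate and incubated 48 h. MTT (2 mg/mL) then added for 4 h, followed by DMSO for 20 min at room temperature. Absorbance read at 550 nm; DMSO diluent and untreated cells served as negative controls. CC50 derived from the curve.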

[2] = Selectivity index, ratio of CC50 for human HepG2 cells to IC50 for multidrug-resistant Plasmodium falciparum […]; assay type: toxicity; settings: read-out: Ratio CC50/IC50
Summary of the method: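 Selectivity index = HepG2 CC50 / FCR-3 IC50. CC50 from MTT assay after 48 h exposure, A550. IC50 from 48 h Hoechst 33342 flow-cytometry assay.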

[3] = Cytotoxicity against human HepG2 cells expressing CD81 assessed as reduction in cell viability after 48 hrs by MTT assay; assay type: cell-based; summary of the method: as §1
[4] = Cytotoxicity against human primary hepatocytes assessed as reduction in cell viability after 48 hrs by MTT assay; assay type: cell-based, Hepatocyte; summary of the method: as §1
[5] = system: Plasmodium yoelii; test: Potency index, ratio of primaquine IC50 to compound IC50 for GFP-expressing Plasmodium yoelii sporozoites infected in human HepG2 cells expressing CD81; assay type: functional
[6] = system: Plasmodium yoelii; test: Antiplasmodial activity against Plasmodium yoelii 17XNL sporozoites infected in BALB/c mouse assessed as incident of decrease in peripheral blood parasite levels at 100 mg/kg, po measured at day 1 by […] relative to control; assay type: functional; set-up: scale not given: the % may be the effect or the level left
Summary of the method: (§2)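 BALB/c mice (6-8 weeks, 20-23 g), n=4 per hybrid group and n=5 per control. Dosed orally at 100 mg/kg (100 µL) on days -1, 0, +1 and +2. Vehicle was DMSO 100%; primaquine diphosphate given at 30 mg/kg daily. On day 0, 5 x 10^3 cryopreserved P. yoelii 17XNL sporozoites injected i.v. Parasitaemia read by Giemsa smear and SYBR Green flow cytometry. Groups compared by Kruskal-Wallis test.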

[7] = system: Plasmodium yoelii; test: Antiplasmodial activity against Plasmodium yoelii 17XNL sporozoites infected in BALB/c mouse assessed as pre-patent time period of parasitaemia at 100 mg/kg, po measured at day 4 by […]; assay type: functional; summary of the method: as §2
[8] = system: Plasmodium berghei; test: Antiplasmodial activity against GFP-expressing gametocytes of Plasmodium berghei sporozoites in Anopheles stephensi mosquitoes feeded on blood from infected Swiss mouse assessed as reduction in number of oocysts in mosquito midgut at 100 mg/kg, ip pretreated for 1.5 hrs followed by blood feeding of mosquito and measured at 8 days post mosquitoes infection by fluorescence microscopic method relative to control; assay type: functional; set-up: scale not given: the % may be the effect or the level left
Summary of the method: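 Swiss mice (female, 6 weeks) infected i.p. with PbGFP-infected red cells (200 µL, 3000 parasites/µL). Gametocytes monitored 4 days by Giemsa smear and exflagellation. Hybrid given i.p. at 100 mg/kg in DMSO 1.5 h before A. stephensi fed 1 h on mice with 1% gametocytes. Controls were untreated and DMSO-treated mice. Thirty mosquitoes per group dissected after 8 days. Midgut oocysts counted by fluorescence microscopy against control mosquitoes taken as 100%.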

[9] = system: Mus musculus; test: Acute toxicity in BALB/c mouse assessed as appearance of normal coloured mucosa at 300 to 500 mg/kg, po administered as single dose measured every day for 14 days; assay type: organism-based; settings: in vivo, 336 h
Summary of the method: (§3)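 Female BALB/c mice, 6-8 weeks old, 20-23 g, in groups of three. Single oral dose of 300 or 500 mg/kg; vehicle DMSO 100% given to controls. Mice watched for signs of toxicity for 4 h after dosing. Physical appearance, injury, pain and illness recorded daily for 14 days. Euthanasia in a CO2 chamber on day 14 or earlier if suffering.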

[10] = system: Mus musculus; test: Acute toxicity in BALB/c mouse assessed as appearance of bright hair without erection at 300 to 500 mg/kg, po administered as single dose measured every day for 14 days; assay type: organism-based; settings: in vivo, 336 h; summary of the method: as §3
[11] = system: Mus musculus; test: Acute toxicity in BALB/c mouse assessed as necrosis of kidney at 500 mg/kg, po administered as single dose measured at day 14 by haematoxylin and eosin staining based microscopic analysis; assay type: organism-based; settings: in vivo
Summary of the method: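 Female BALB/c mice, groups of three, single oral dose; vehicle DMSO 100% for controls. Mice euthanised with CO2 on day 14, or earlier if suffering. Gross necropsy performed. Spleen, liver and kidney fixed in formaldehyde 37%, stained with haematoxylin and eosin and examined by light microscopy.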

[12] = system: Mus musculus; test: Acute toxicity in BALB/c mouse assessed as mouse survival at 300 mg/kg, po administered as single dose measured every day for 14 days; assay type: organism-based; settings: in vivo, 336 h; summary of the method: as §3
[13] = system: Mus musculus; test: Acute toxicity in BALB/c mouse assessed as effect on creatinine level at 300 to 500 mg/kg, po administered as single dose measured at day 14; assay type: organism-based; settings: in vivo
[14] = system: Mus musculus; test: Acute toxicity in BALB/c mouse assessed as effect on total bilirubin level at 300 to 500 mg/kg, po administered as single dose measured at day 14; assay type: organism-based; settings: in vivo
[15] = system: Mus musculus; test: Induction of alanine transferase level in BALB/c mouse at 300 to 500 mg/kg, po administered as single dose measured at day 14 (reference value: 34 to 78 U/L); assay type: organism-based; settings: in vivo
Summary of the method: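 BALB/c female mice (6-8 weeks, 20-23 g), groups of three, given one oral dose of 300 or 500 mg/kg; DMSO 100% vehicle for controls. Observed 4 h after dosing, then daily for 14 days. Euthanized on day 14 or on signs of suffering. Blood biochemistry, including alanine transferase, compared with the range in untreated mice.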

[16] = Genotoxicity in Salmonella typhimurium TA1535 harboring pSK1002 assessed as umu gene induction at 0.001 to 0.063 mg/ml after 4 hrs in presence of Sprague-Dawley rat liver S9 fraction by beta-galactosidase reporter gene assay relative to control; assay type: toxicity, organism-based; settings: salmonella enterica subsp. enterica serovar typhimurium; read-out: FC
Summary of the method: (§4)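 SOS/umu test, 4 h at 37°C, with S9 mix or PBS. Positive controls 4-NQO (2.5 µg/mL final, no S9) and 2-AA (0.0125 mg/mL final, with S9). Aliquots incubated with ONPG 0.9 mg/mL in B-buffer for 30 min at 28°C, then stopped with 1 M Na2CO3. Activity calculated as A420/A600. Induction factor is the ratio to the DMSO control; genotoxic if ≥2 at ≥80% survival.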

[17] = system: Mus musculus; test: Acute toxicity in BALB/c mouse assessed as effect on feeding habbit at 300 mg/kg, po administered as single dose measured every day for 14 days; assay type: organism-based; settings: in vivo, 336 h; summary of the method: as §3
[18] = system: Mus musculus; test: Acute toxicity in BALB/c mouse assessed as effect on body weight at 300 mg/kg, po administered as single dose measured every day for 14 days; assay type: organism-based; settings: in vivo, 336 h; summary of the method: as §3
[19] = Genotoxicity in Salmonella typhimurium TA1535 harboring pSK1002 assessed as umu gene induction at 0.001 to 0.063 mg/ml after 4 hrs in absence of Sprague-Dawley rat liver S9 fraction by beta-galactosidase reporter gene assay relative to control; assay type: toxicity, organism-based; settings: salmonella enterica subsp. enterica serovar typhimurium; read-out: FC; summary of the method: as §4

`COc1cc(NC(C)CCCNC(=O)c2c(C)[n+]([O-])c3ccccc3[n+]2[O-])c2ncccc2c1` (centres undefined) gave a CC50 at 48 h [1] of 39.5 µM, a selectivity ratio [2] of 0.58 and a CC50 at 48 h [3] greater than 213 µM. For the same compound, the CC50 at 48 h [4] was greater than 213 µM, the “Ratio IC50” value [5] was 1.5 and the Activity [6] was 25%. For the same compound, the Time [7] was 24 h, the Activity [8] was 92% and the Activity [9] was “Non-Toxic”. The Activity [10] was “Non-Toxic”, the Activity [11] was “Non-Toxic” and the Activity [12] was “Non-Toxic”. The Activity [13] was “Non-Toxic”, the Activity [14] was “Non-Toxic” and the Activity [15] was 82 U/L. For the same compound, the fold induction at 4 h [16] was less than 2, the Activity [17] was “Non-Toxic” and the Activity [18] was “Non-Toxic”. It also gave a fold induction at 4 h [19] of less than 2.
